From ChEMBL document CHEMBL1121417, “[1-beta-Mercapto-beta,beta-cyclopentamethylenepropionic acid),2-(O-methyl)tyrosine ]argine-vasopressin and [1-beta-mercapto-beta,beta-cyclopentamethylenepropionic acid)]argine-vasopressine, two highly potent antagonists of the vasopressor response to arginine-vasopressin” (J Med Chem, 1980)
Starred links: 1 amine or outer side, 2 acyl side, 3 side chain; linkers in the order of their positions; H or OH if unused. Positions of bridges follow the written chain, without caps; N, C: chain ends. Non-standard residues stand in square brackets, D forms with d. Residues, ends and D or L forms follow the SMILES beside them. X1 = O=C(CC1(S[*:2])CCCCC1)[*:1]; X2 = CC(C)(CC(=O)[*:1])S[*:2]; Mpa = O=C(O)CCS

What was measured:
Rattus norvegicus [1] = organism: Rattus norvegicus; assay: Tested for […] anti-oxytocic effect in the absence of Mg2+ in rats; format: functional, organism-based; settings: for Kb: Rattus norvegicus, read-out: pA2 (converted)
Procedure, shortened: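 Isolated rat uterus in vitro in a medium without Mg2+. Antagonism is expressed as pA2 by the Schild method, computed per assay group, with mean ± SE and the number of assays.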

Rattus norvegicus [2] = assay: Tested for intravenous anti-vasopressor pA2 effect in rats; format: functional, organism-based; settings: for Kb: Rattus norvegicus, read-out: pA2 (converted)
Procedure, shortened: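 Vasopressor assay in rats pretreated with phenoxybenzamine under urethane anesthesia, using intravenous injections. The pA2 is derived by the Schild method for each assay group and reported as mean ± SE, with the number of assays given.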

Rattus norvegicus [3] = assay: Tested for intravenous antidiuretic activity in rats; format: functional, Urine; design: unit: U/mg
Procedure, shortened: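 Intravenous antidiuretic assay in rats under ethanol anesthesia. Agonistic activity is expressed in units per milligram.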

Rattus norvegicus [4] = assay: Tested for intravenous anti-vasopressor pA2 effect in rats; agonist at concentration of 346 units/kg; format: functional, organism-based; settings: filed as agonist, in the assay text read “346 units/mg” for “346 units/kg”
Procedure, shortened: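 Vasopressor assay in rats anesthetized with urethane and pretreated with phenoxybenzamine, with intravenous injections. Antagonism is expressed as pA2, calculated by Schild's method for each assay group and reported as mean ± SE, with the number of assays given.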

Rattus norvegicus [5] = assay: Tested for intravenous anti-oxytocic effect in the absence of Mg2+ in rats; agonist at concentration of 47 units/kg; format: functional, organism-based; settings: filed as agonist
Rattus norvegicus [6] = assay: Tested for intravenous anti-oxytocic effect in in vivo in rats; format: functional, organism-based; settings: read-out: pA2 (converted)
Procedure, shortened: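 Rat uterus in situ; antagonism expressed as pA2 by the Schild method, calculated for each assay group and reported as mean ± SE, with the number of assays given.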

Rattus norvegicus [7] = assay: Tested for intravenous anti-oxytocic effect in the presence of Mg2+ in rats; format: functional, organism-based; settings: read-out: pA2 (converted)
Rattus norvegicus [8] = assay: Tested for intravenous anti-oxytocic effect in the absence of Mg2+ in rats; agonist at concentration of 8 units/kg; format: functional, organism-based; settings: filed as agonist
Rattus norvegicus [9] = assay: Tested for intravenous anti-vasopressor pA2 effect in rats; agonist at concentration of 4 units/mg; settings: filed as agonist

**Q.** How did the Kb (Rattus norvegicus [1]) turn out when `COc1ccc(C[C@@H]2NC(=O)CC(C)(C)SSC[C@@H](C(=O)N3CCC[C@H]3C(=O)N[C@@H](CCCN=C(N)N)C(=O)NCC(N)=O)NC(=O)[C@H](CC(N)=O)NC(=O)[C@H](CCC(N)=O)NC(=O)[C@H](Cc3ccccc3)NC2=O)cc1` (Y(Me)FQNCPRG-NH2; linker N-5 via X2) [listing 1 of 2 here] was run?
**A.** Its Kb is 24.5 nM.

**Q.** And the Kb (Rattus norvegicus [2])?
**A.** Its Kb is 20.4 nM.

**Q.** For `N=C(N)NCCC[C@@H](NC(=O)[C@@H]1CCCN1C(=O)[C@@H]1CSSCCC(=O)N[C@@H](Cc2ccc(O)cc2)C(=O)N[C@@H](Cc2ccccc2)C(=O)N[C@@H](CCC(N)=O)C(=O)N[C@@H](CC(N)=O)C(=O)N1)C(=O)NCC(N)=O` [DESMOPRESSIN], which Antidiuretic activity (Rattus norvegicus [3]) is on record?
**A.** Its Antidiuretic activity is 1745.

**Q.** And the pA2 (Rattus norvegicus [4])?
**A.** Its pA2 is “Agonist”.

**Q.** And the pA2 (Rattus norvegicus [5])?
**A.** The pA2 was “Agonist”.

**Q.** `NC(=O)CC[C@@H]1NC(=O)[C@H](Cc2ccccc2)NC(=O)[C@H](Cc2ccc(O)cc2)NC(=O)CC2(CCCCC2)SSC[C@@H](C(=O)N2CCC[C@H]2C(=O)N[C@@H](CCCN=C(N)N)C(=O)NCC(N)=O)NC(=O)[C@H](CC(N)=O)NC1=O` (YFQNCPRG-NH2; linker N-5 via X1) [listing 1 of 2 here] was tested. Which Antidiuretic activity (Rattus norvegicus [3]) did it give?
**A.** The Antidiuretic activity was 0.033.

**Q.** `COc1ccc(C[C@@H]2NC(=O)CCSSC[C@@H](C(=O)N3CCC[C@H]3C(=O)N[C@@H](CCCN=C(N)N)C(=O)NCC(N)=O)NC(=O)[C@H](CC(N)=O)NC(=O)[C@H](CCC(N)=O)NC(=O)[C@H](Cc3ccccc3)NC2=O)cc1` [listing 1 of 2 here] was tested. Which Kb (Rattus norvegicus [1]) did it give?
**A.** Its Kb is 38.9 nM.

**Q.** With `CC(C)[C@@H]1NC(=O)[C@H](Cc2ccccc2)NC(=O)[C@H](Cc2ccc(O)cc2)NC(=O)CC(C)(C)SSC[C@@H](C(=O)N2CCC[C@H]2C(=O)N[C@H](CCCN=C(N)N)C(=O)NCC(N)=O)NC(=O)[C@H](CC(N)=O)NC1=O` (YFVNCP[dR]G-NH2; linker N-5 via X2) [listing 1 of 2 here] as the molecule, how does the Antidiuretic activity (Rattus norvegicus [3]) read?
**A.** The Antidiuretic activity was 123.

**Q.** `NC(=O)CC[C@@H]1NC(=O)[C@H](Cc2ccccc2)NC(=O)[C@H](Cc2ccc(O)cc2)NC(=O)CC2(CCCCC2)SSC[C@@H](C(=O)N2CCC[C@H]2C(=O)N[C@@H](CCCN=C(N)N)C(=O)NCC(N)=O)NC(=O)[C@H](CC(N)=O)NC1=O` (YFQNCPRG-NH2; linker N-5 via X1) [listing 2 of 2 here] was tested. Which Kb (Rattus norvegicus [6]) did it give?
**A.** The Kb was 162 nM.

**Q.** What about the Kb (Rattus norvegicus [7]) of the same molecule?
**A.** Its Kb is 64.6 nM.

**Q.** What about the Kb (Rattus norvegicus [2]) of the same molecule?
**A.** The Kb was 4.47 nM.

**Q.** How did the Kb (Rattus norvegicus [1]) turn out when `CC(C)[C@@H]1NC(=O)[C@H](Cc2ccccc2)NC(=O)[C@H](Cc2ccc(O)cc2)NC(=O)CC2(CCCCC2)SSC[C@@H](C(=O)N2CCC[C@H]2C(=O)N[C@H](CCCN=C(N)N)C(=O)NCC(N)=O)NC(=O)[C@H](CC(N)=O)NC1=O` (YFVNCP[dR]G-NH2; linker N-5 via X1) [listing 1 of 2 here] was run?
**A.** Its Kb is 240 nM.

**Q.** And the Kb (Rattus norvegicus [2])?
**A.** Its Kb is 20.9 nM.

**Q.** `CC(C)[C@@H]1NC(=O)[C@H](Cc2ccccc2)NC(=O)[C@H](Cc2ccc(O)cc2)NC(=O)CC(C)(C)SSC[C@@H](C(=O)N2CCC[C@H]2C(=O)N[C@H](CCCN=C(N)N)C(=O)NCC(N)=O)NC(=O)[C@H](CC(N)=O)NC1=O` (YFVNCP[dR]G-NH2; linker N-5 via X2) [listing 2 of 2 here] was tested. Which Kb (Rattus norvegicus [1]) did it give?
**A.** The Kb was 58.9 nM.

**Q.** And the Kb (Rattus norvegicus [2])?
**A.** Its Kb is 15.1 nM.

**Q.** With `CC1(C)CC(=O)N[C@@H](Cc2ccc(O)cc2)C(=O)N[C@@H](Cc2ccccc2)C(=O)N[C@@H](CCC(N)=O)C(=O)N[C@@H](CC(N)=O)C(=O)N[C@H](C(=O)N2CCC[C@H]2C(=O)N[C@@H](CCCN=C(N)N)C(=O)NCC(N)=O)CSS1` (YFQNCPRG-NH2; linker N-5 via X2) [listing 1 of 2 here] as the molecule, how does the Antidiuretic activity (Rattus norvegicus [3]) read?
**A.** Its Antidiuretic activity is 42.

**Q.** Which Antidiuretic activity (Rattus norvegicus [3]) does the source give for `COc1ccc(C[C@@H]2NC(=O)CC3(CCCCC3)SSC[C@@H](C(=O)N3CCC[C@H]3C(=O)N[C@@H](CCCN=C(N)N)C(=O)NCC(N)=O)NC(=O)[C@H](CC(N)=O)NC(=O)[C@H](CCC(N)=O)NC(=O)[C@H](Cc3ccccc3)NC2=O)cc1` (Y(Me)FQNCPRG-NH2; linker N-5 via X1) here?
**A.** Its Antidiuretic activity is 0.31.

**Q.** And the Kb (Rattus norvegicus [6])?
**A.** The Kb was 240 nM.

**Q.** And the Kb (Rattus norvegicus [7])?
**A.** The Kb was 57.5 nM.

**Q.** And the pA2 (Rattus norvegicus [1])?
**A.** Its pA2 is 8.13.

**Q.** And the Kb (Rattus norvegicus [1])?
**A.** Its Kb is 7.41 nM.

**Q.** What about the pA2 (Rattus norvegicus [2]) of the same molecule?
**A.** The pA2 was 8.67.

**Q.** And the Kb (Rattus norvegicus [2])?
**A.** Its Kb is 2.4 nM.

**Q.** Which Antidiuretic activity (Rattus norvegicus [3]) does the source give for `COc1ccc(C[C@@H]2NC(=O)CCSSC[C@@H](C(=O)N3CCC[C@H]3C(=O)N[C@@H](CCCN=C(N)N)C(=O)NCC(N)=O)NC(=O)[C@H](CC(N)=O)NC(=O)[C@H](CCC(N)=O)NC(=O)[C@H](Cc3ccccc3)NC2=O)cc1` [listing 2 of 2 here] here?
**A.** The Antidiuretic activity was 830.

**Q.** `CC(C)[C@@H]1NC(=O)[C@H](Cc2ccccc2)NC(=O)[C@H](Cc2ccc(O)cc2)NC(=O)CCSSC[C@@H](C(=O)N2CCC[C@H]2C(=O)N[C@H](CCCNC(=N)N)C(=O)NCC(N)=O)NC(=O)[C@H](CC(N)=O)NC1=O` ([Mpa]YFVNCP[dR]G-NH2; disulfide 1-6) was tested. Which Antidiuretic activity (Rattus norvegicus [3]) did it give?
**A.** Its Antidiuretic activity is 1230.

**Q.** And the pA2 (Rattus norvegicus [8])?
**A.** The pA2 was “agonist at concentration of 8 units/kg”.

**Q.** What about the Kb (Rattus norvegicus [2]) of the same molecule?
**A.** The Kb was 93.3 nM.

**Q.** `COc1ccc(C[C@@H]2NC(=O)CC(C)(C)SSC[C@@H](C(=O)N3CCC[C@H]3C(=O)N[C@@H](CCCN=C(N)N)C(=O)NCC(N)=O)NC(=O)[C@H](CC(N)=O)NC(=O)[C@H](CCC(N)=O)NC(=O)[C@H](Cc3ccccc3)NC2=O)cc1` (Y(Me)FQNCPRG-NH2; linker N-5 via X2) [listing 2 of 2 here] was tested. Which Antidiuretic activity (Rattus norvegicus [3]) did it give?
**A.** The Antidiuretic activity was 3.5.

**Q.** With `CC(C)[C@@H]1NC(=O)[C@H](Cc2ccccc2)NC(=O)[C@H](Cc2ccc(O)cc2)NC(=O)CC2(CCCCC2)SSC[C@@H](C(=O)N2CCC[C@H]2C(=O)N[C@H](CCCN=C(N)N)C(=O)NCC(N)=O)NC(=O)[C@H](CC(N)=O)NC1=O` (YFVNCP[dR]G-NH2; linker N-5 via X1) [listing 2 of 2 here] as the molecule, how does the Antidiuretic activity (Rattus norvegicus [3]) read?
**A.** Its Antidiuretic activity is 0.1.

**Q.** For `CC1(C)CC(=O)N[C@@H](Cc2ccc(O)cc2)C(=O)N[C@@H](Cc2ccccc2)C(=O)N[C@@H](CCC(N)=O)C(=O)N[C@@H](CC(N)=O)C(=O)N[C@H](C(=O)N2CCC[C@H]2C(=O)N[C@@H](CCCN=C(N)N)C(=O)NCC(N)=O)CSS1` (YFQNCPRG-NH2; linker N-5 via X2) [listing 2 of 2 here], which Kb (Rattus norvegicus [1]) is on record?
**A.** Its Kb is 117 nM.

**Q.** What about the Kb (Rattus norvegicus [2]) of the same molecule?
**A.** Its Kb is 35.5 nM.

**Q.** How did the pA2 (Rattus norvegicus [9]) turn out when `COc1ccc(C[C@@H]2NC(=O)CCSSC[C@H](C(=O)N3CCC[C@H]3C(=O)N[C@@H](CCCN=C(N)N)C(=O)NCC(N)=O)NC(=O)[C@H](CC(N)=O)NC(=O)[C@H](CCC(N)=O)NC(=O)[C@H](Cc3ccccc3)NC2=O)cc1` was run?
**A.** The pA2 was “agonist at concentration of 4 units/kg”.
